Measured values published in ChEMBL document CHEMBL1255404, “Spread of OXA-48-encoding plasmid in Turkey and beyond” (2010).
Converted amounts (≈) assume the structure as drawn.

Experiments:
Assay type in all cases: functional
[1] = system: Escherichia coli; experiment: Antimicrobial activity against Escherichia coli isolate TOP10 harboring pPR containing beta-lactamase and TEM-101 by Etest method
Summary of the method: (§1)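 β-Lactam MICs read with Etest strips. Strains are E. coli TOP10 host and TOP10 transformants made with plasmid DNA extract when conjugation failed. Transformants were selected on LB agar with ticarcillin 50 μg/ml.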

[2] = system: Escherichia coli; experiment: Antimicrobial activity against Escherichia coli isolate J53 harboring p5A containing beta-lactamase OXA-48 located within transposon Tn1999 by Etest method
Summary of the method: (§2)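 β-Lactam MICs read with Etest strips. Strains are E. coli J53 recipient and J53 transconjugants carrying OXA-48-positive plasmids recovered from clinical enterobacterial isolates.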

[3] = system: Klebsiella pneumoniae; experiment: Antimicrobial activity against Klebsiella pneumoniae isolate Kp6A expressing beta-lactamase OXA-48 and TEM-150 by Etest method
[4] = system: Providencia rettgeri; experiment: Antimicrobial activity against Providencia rettgeri isolate expressing beta-lactamase OXA-48 and TEM-101 by Etest method
[5] = system: Escherichia coli; experiment: Antimicrobial activity against Escherichia coli isolate J53 harboring pI-2 containing beta-lactamase OXA-48 located within transposon Tn1999.2 by Etest method; summary of the method: as §2
[6] = system: Klebsiella pneumoniae; experiment: Antimicrobial activity against Klebsiella pneumoniae isolate KpI-1 expressing beta-lactamase OXA-48 and CTX-M-15 by Etest method
[7] = system: Escherichia coli; experiment: Antimicrobial activity against Escherichia coli isolate J53 harboring p3A containing beta-lactamase OXA-48 located within transposon Tn1999 by Etest method; summary of the method: as §2
[8] = system: Escherichia coli; experiment: Antimicrobial activity against Escherichia coli isolate J53 harboring p6A containing beta-lactamase OXA-48 located within transposon Tn1999 by Etest method; summary of the method: as §2
[9] = system: Klebsiella pneumoniae; experiment: Antimicrobial activity against Klebsiella pneumoniae isolate Kp11978 expressing beta-lactamase OXA-48, SHV-2a and TEM-1 by Etest method
[10] = system: Klebsiella pneumoniae; experiment: Antimicrobial activity against Klebsiella pneumoniae isolate KpL expressing beta-lactamase OXA-48 by Etest method
[11] = system: Escherichia coli; experiment: Antimicrobial activity against Escherichia coli isolate J53 harboring pEnc2 containing beta-lactamase OXA-48 located within transposon Tn1999 by Etest method; summary of the method: as §2
[12] = system: Klebsiella pneumoniae; experiment: Antimicrobial activity against Klebsiella pneumoniae isolate KpB expressing OXA-48 and CTX-M-15 by Etest method
[13] = system: Klebsiella pneumoniae; experiment: Antimicrobial activity against Klebsiella pneumoniae isolate KpE expressing beta-lactamase OXA-48 and CTX-M-15 by Etest method
[14] = system: Klebsiella pneumoniae; experiment: Antimicrobial activity against Klebsiella pneumoniae isolate KpBIC expressing beta-lactamase OXA-48 by Etest method
Summary of the method: (§3)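 MICs of β-lactams read from Etest strips. The test organisms are carbapenem-resistant, OXA-48-positive clinical Enterobacteriaceae isolates recovered from Turkey, Lebanon, Egypt, France and Belgium.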

[15] = system: Escherichia coli; experiment: Antimicrobial activity against Escherichia coli isolate J53 harboring p4A containing beta-lactamase OXA-48 located within transposon Tn1999 by Etest method; summary of the method: as §2
[16] = system: Escherichia coli; experiment: Antimicrobial activity against Escherichia coli isolate J53 harboring pCF containing beta-lactamase OXA-48 located within transposon Tn1999 by Etest method; summary of the method: as §2
[17] = system: Klebsiella pneumoniae; experiment: Antimicrobial activity against Klebsiella pneumoniae isolate KpBEL expressing beta-lactamase OXA-48 by Etest method; summary of the method: as §3
[18] = system: Klebsiella pneumoniae; experiment: Antimicrobial activity against Klebsiella pneumoniae isolate Kp3A expressing beta-lactamase OXA-48 by Etest method; summary of the method: as §3
[19] = system: Escherichia coli; experiment: Antimicrobial activity against Escherichia coli isolate TOP10 by Etest method; summary of the method: as §1
[20] = system: Escherichia coli; experiment: Antimicrobial activity against Escherichia coli isolate J53 harboring pBb containing beta-lactamase OXA-48 located within transposon Tn1999.2 by Etest method; summary of the method: as §2
[21] = system: Escherichia coli; experiment: Antimicrobial activity against Escherichia coli isolate J53 harboring pBEL containing beta-lactamase OXA-48 located within transposon Tn1999.2 by Etest method; summary of the method: as §2
[22] = system: Escherichia coli; experiment: Antimicrobial activity against Escherichia coli isolate J53 harboring pL containing beta-lactamase OXA-48 located within transposon Tn1999.2 by Etest method; summary of the method: as §2
[23] = system: Enterobacter cloacae; experiment: Antimicrobial activity against Enterobacter cloacae isolate 2 expressing beta-lactamase OXA-48 and SHV-5 by Etest method
[24] = system: Escherichia coli; experiment: Antimicrobial activity against Escherichia coli isolate J53 harboring p7A containing beta-lactamase OXA-48 located within transposon Tn1999 by Etest method; summary of the method: as §2
[25] = system: Klebsiella pneumoniae; experiment: Antimicrobial activity against Klebsiella pneumoniae isolate Kp7A expressing beta-lactamase OXA-48 by Etest method; summary of the method: as §3
[26] = system: Klebsiella pneumoniae; experiment: Antimicrobial activity against Klebsiella pneumoniae isolate Kp5A expressing beta-lactamase OXA-48 and SHV-5 by Etest method
[27] = system: Escherichia coli; experiment: Antimicrobial activity against Escherichia coli isolate J53 harboring pA-1 containing beta-lactamase OXA-48 located within transposon Tn1999 by Etest method; summary of the method: as §2
[28] = system: Escherichia coli; experiment: Antimicrobial activity against Escherichia coli isolate J53 harboring pE containing beta-lactamase OXA-48 located within transposon Tn1999.2 by Etest method; summary of the method: as §2
[29] = system: Enterobacter cloacae; experiment: Antimicrobial activity against Enterobacter cloacae isolate 1 expressing beta-lactamase OXA-48 and SHV-5 by Etest method
[30] = system: Escherichia coli; experiment: Antimicrobial activity against Escherichia coli isolate J53 harboring pEnc1 containing beta-lactamase OXA-48 located within transposon Tn1999 by Etest method; summary of the method: as §2
[31] = system: Escherichia coli; experiment: Antimicrobial activity against Escherichia coli isolate A expressing beta-lactamase OXA-48 and TEM-150 by Etest method
[32] = system: Escherichia coli; experiment: Antimicrobial activity against Escherichia coli isolate J53 by Etest method; summary of the method: as §2
[33] = system: Citrobacter freundii; experiment: Antimicrobial activity against Citrobacter freundii isolate expressing beta-lactamase OXA-48 by Etest method
[34] = system: Klebsiella pneumoniae; experiment: Antimicrobial activity against Klebsiella pneumoniae isolate KpI-2 expressing beta-lactamase OXA-48 and CTX-M-15 by Etest method
[35] = system: Escherichia coli; experiment: Antimicrobial activity against Escherichia coli isolate J53 harboring pEcA containing beta-lactamase OXA-48 located within transposon Tn1999.2 by Etest method; summary of the method: as §2
[36] = system: Escherichia coli; experiment: Antimicrobial activity against Escherichia coli isolate J53 harboring pI-1 containing beta-lactamase OXA-48 located within transposon Tn1999.2 by Etest method; summary of the method: as §2
[37] = system: Klebsiella pneumoniae; experiment: Antimicrobial activity against Klebsiella pneumoniae isolate Kp4A expressing beta-lactamase OXA-48 and CTX-M-15 by Etest method
[38] = system: Escherichia coli; experiment: Antimicrobial activity against Escherichia coli isolate TOP10 harboring pBIC containing beta-lactamase OXA-48 located within transposon Tn1999.2 by Etest method; summary of the method: as §1

Compound	MIC [1] [µg/mL]	MIC [2] [µg/mL]	MIC [3] [µg/mL]	MIC [4] [µg/mL]	MIC [5] [µg/mL]	MIC [6] [µg/mL]	MIC [7] [µg/mL]	MIC [8] [µg/mL]	MIC [9] [µg/mL]	MIC [10] [µg/mL]	MIC [11] [µg/mL]	MIC [12] [µg/mL]	MIC [13] [µg/mL]	MIC [14] [µg/mL]	MIC [15] [µg/mL]	MIC [16] [µg/mL]	MIC [17] [µg/mL]	MIC [18] [µg/mL]	MIC [19] [µg/mL]	MIC [20] [µg/mL]	further results
CO/N=C(\C(=O)N[C@@H]1C(=O)N2C(C(=O)O)=C(COC(C)=O)CS[C@H]12)c1csc(N)n1 [CEFOTAXIME]	32 (≈ 70.3 µM)	0.12 (≈ 0.263 µM)	64 (≈ 141 µM)	64 (≈ 141 µM)	0.12 (≈ 0.263 µM)	64 (≈ 141 µM)	0.5 (≈ 1.1 µM)	0.12 (≈ 0.263 µM)	64 (≈ 141 µM)	1.5 (≈ 3.29 µM)	0.25 (≈ 0.549 µM)	> 512	64 (≈ 141 µM)	0.5 (≈ 1.1 µM)	0.12 (≈ 0.263 µM)	0.12 (≈ 0.263 µM)	0.12 (≈ 0.263 µM)	1 (≈ 2.2 µM)	0.06 (≈ 0.132 µM)	0.5 (≈ 1.1 µM)	MIC [21]: 0.12 µg/mL (≈ 0.263 µM); MIC [22]: 0.25 µg/mL (≈ 0.549 µM); MIC [23]: 512 µg/mL (≈ 1120 µM); MIC [24]: 0.5 µg/mL (≈ 1.1 µM); MIC [25]: 0.5 µg/mL (≈ 1.1 µM); MIC [26]: 64 µg/mL (≈ 141 µM); MIC [27]: 0.06 µg/mL (≈ 0.132 µM); MIC [28]: 0.12 µg/mL (≈ 0.263 µM); MIC [29]: > 512 µg/mL; MIC [30]: 0.25 µg/mL (≈ 0.549 µM); MIC [31]: 64 µg/mL (≈ 141 µM); MIC [32]: 0.06 µg/mL (≈ 0.132 µM); MIC [33]: 64 µg/mL (≈ 141 µM); MIC [34]: 64 µg/mL (≈ 141 µM); MIC [35]: 0.12 µg/mL (≈ 0.263 µM); MIC [36]: 0.12 µg/mL (≈ 0.263 µM); MIC [37]: 64 µg/mL (≈ 141 µM); MIC [38]: 0.5 µg/mL (≈ 1.1 µM)
CCN1CCN(C(=O)N[C@@H](C(=O)N[C@@H]2C(=O)N3[C@@H]2SC(C)(C)[C@@H]3C(=O)O)c2ccccc2)C(=O)C1=O [PIPERACILLIN]	128 (≈ 247 µM)	> 512	> 512	> 256	512 (≈ 989 µM)	> 512	512 (≈ 989 µM)	> 512	> 512	96 (≈ 185 µM)	> 512	> 512	> 512	> 512	> 512	> 512	> 256	> 512	2 (≈ 3.86 µM)	> 512	MIC [21]: 128 µg/mL (≈ 247 µM); MIC [22]: 64 µg/mL (≈ 124 µM); MIC [23]: > 512 µg/mL; MIC [24]: > 512 µg/mL; MIC [25]: > 512 µg/mL; MIC [26]: > 512 µg/mL; MIC [27]: 8 µg/mL (≈ 15.5 µM); MIC [28]: 512 µg/mL (≈ 989 µM); MIC [29]: > 512 µg/mL; MIC [30]: > 512 µg/mL; MIC [31]: > 256 µg/mL; MIC [32]: 1 µg/mL (≈ 1.93 µM); MIC [33]: > 512 µg/mL; MIC [34]: > 512 µg/mL; MIC [35]: 128 µg/mL (≈ 247 µM); MIC [36]: 512 µg/mL (≈ 989 µM); MIC [37]: > 512 µg/mL; MIC [38]: > 512 µg/mL
CC(C)(O/N=C(\C(=O)N[C@@H]1C(=O)N2C(C(=O)[O-])=C(C[n+]3ccccc3)CS[C@H]12)c1csc(N)n1)C(=O)O [CEFTAZIDIME]	512 (≈ 937 µM)	0.12 (≈ 0.22 µM)	512 (≈ 937 µM)	512 (≈ 937 µM)	0.12 (≈ 0.22 µM)	512 (≈ 937 µM)	0.25 (≈ 0.457 µM)	0.12 (≈ 0.22 µM)	512 (≈ 937 µM)	0.75 (≈ 1.37 µM)	0.75 (≈ 1.37 µM)	> 512	512 (≈ 937 µM)	0.12 (≈ 0.22 µM)	0.12 (≈ 0.22 µM)	0.75 (≈ 1.37 µM)	1 (≈ 1.83 µM)	0.25 (≈ 0.457 µM)	0.06 (≈ 0.11 µM)	1 (≈ 1.83 µM)	MIC [21]: 0.75 µg/mL (≈ 1.37 µM); MIC [22]: 0.75 µg/mL (≈ 1.37 µM); MIC [23]: 32 µg/mL (≈ 58.5 µM); MIC [24]: 0.12 µg/mL (≈ 0.22 µM); MIC [25]: 0.12 µg/mL (≈ 0.22 µM); MIC [26]: 512 µg/mL (≈ 937 µM); MIC [27]: 0.12 µg/mL (≈ 0.22 µM); MIC [28]: 0.12 µg/mL (≈ 0.22 µM); MIC [29]: > 512 µg/mL; MIC [30]: 0.75 µg/mL (≈ 1.37 µM); MIC [31]: 512 µg/mL (≈ 937 µM); MIC [32]: 0.06 µg/mL (≈ 0.11 µM); MIC [33]: 512 µg/mL (≈ 937 µM); MIC [34]: 512 µg/mL (≈ 937 µM); MIC [35]: 0.75 µg/mL (≈ 1.37 µM); MIC [36]: 0.12 µg/mL (≈ 0.22 µM); MIC [37]: 512 µg/mL (≈ 937 µM); MIC [38]: 0.12 µg/mL (≈ 0.22 µM)
